From publication PMC4832308 (Cancer, 2015)
Converted amounts (≈) assume the structure as drawn. “And” between values parts separate entries of the source, which are not always exact repeats. Equal values may be shown once. Read-outs that look alike come from different tables or passages of the source.

Legend:
[1] = plasma pharmacokinetics in patients; format: in vivo, human
PC3 prostate cancer = settings: cited from earlier work
Ki67 = experiment: immuno‐histochemical staining of tumor biopsies; format: in vivo, human; settings: pre‐ vs on‐treatment (days 15‐22), HCC and salivary gland tumor, 30‐mg/d cohort
Method in brief: (§1)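 Optional pretreatment and on-treatment (days 15–22) tumor biopsies from 2 patients in the 30-mg/d cohort (HCC and salivary gland tumor). Paraffin-embedded sections were immunostained per antibody (pS6RP, p4EBP1, pAKT, Ki-67) or TUNEL-labelled, then scored by quantitative image analysis.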

p4EBP1 [2] = experiment: blood biomarker analysis by flow cytometry and PK/PD modeling; format: in vivo, human
Method in brief: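 Sodium-heparin patient whole blood, taken predose and 1.5–5 h postdose: 1 h at 37°C, 15-min anti-IgD plus LPS stimulation, lyse/fix, methanol overnight at −80°C, then CD3/CD14/CD20 and phospho-staining and flow cytometry. Bead-calibrated MFI reported as ERF. Baseline-relative change vs plasma drug (chiral LC-MS) was fitted by a direct inhibitory NONMEM model for EC50: p4EBP1 in T cells, pS6RP in B cells and monocytes.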

[3] = system: non‐Hodgkin lymphoma cell lines; settings: cited from earlier work
pAKT [4] = experiment: blood biomarker analysis by flow cytometry and PK/PD modeling; format: in vivo, human; settings: for EC50: Homo sapiens, read-out: EC50 for pAKT inhibition
[5] = system: solid tumor lines, including breast, glioma, hepatocellular carcinoma (HCC), and non–small cell lung cancer; settings: cited from earlier work
[6] = urine pharmacokinetics in patients; settings: human, in vivo
pAKT [7] = experiment: immuno‐histochemical staining of tumor biopsies; format: in vivo, human; settings: pre‐ vs on‐treatment (days 15‐22), HCC and salivary gland tumor, 30‐mg/d cohort
Method in brief: as §1

p4EBP1 [8] = experiment: immuno‐histochemical staining of tumor biopsies; format: in vivo, human; settings: HCC sample after treatment initiation
Method in brief: as §1

TUNEL‐positive cells = experiment: TUNEL staining of tumor biopsies; format: in vivo, human; settings: HCC and salivary gland tumor samples after treatment
Method in brief: as §1

[9] = system: U87 glioblastoma multiforme; settings: cited from earlier work
pS6RP = experiment: immuno‐histochemical staining of tumor biopsies; format: in vivo, human; settings: pre‐ vs on‐treatment (days 15‐22), HCC and salivary gland tumor, 30‐mg/d cohort
Method in brief: as §1

[10] = system: patients with advanced solid tumors or multiple myeloma; experiment: phase 1 dose escalation: preliminary efficacy; format: in vivo, human
Method in brief: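 Single dose on day −1, then oral daily dosing after a ≥6-h fast in 28-day cycles until progression. Tumors were imaged by CT or MRI. Response was scored by RECIST 1.1, international uniform criteria for myeloma, or revised high-grade glioma criteria. Evaluable patients were eligible, completed ≥1 cycle, and had baseline plus ≥1 postbaseline assessment. Disease control rate was given with a 90% confidence interval.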

[11] = 30‐, 45‐, and 60‐mg dose levels, 3 hours on treatment

With CO[C@H]1CC[C@H](N2C(=O)CNc3ncc(-c4ccc(C(C)(C)O)nc4)nc32)CC1 [CC‐223] the “dose dependence of Cmax and AUC from time 0 to infinity” value ([1]; 30‐ to 60‐mg dose range, single or multiple doses) was “dose‐proportional”, the half-life ([1]; human, plasma, oral) was 4.86 to 5.64 h and the “ratio of AUC0‐24 between day 15 and day 1” value ([1]; multiple dosing) was no more than 22%. The “single‐agent activity in xenograft model” value (PC3 prostate cancer) was “single‐agent activity”, the “Ki67 staining in tumor biopsies” value (Ki67) was “Significant inhibition” and the “p4EBP1 inhibition in blood cells” value (p4EBP1 [2]; [11]) was greater than 40%. For the same compound, the EC50 (p4EBP1 [2]; Homo sapiens, T-cell, read-out: EC50 for p4EBP1 inhibition) was 0.113 µg/mL (≈ 0.284 µM), the “activity against non‐Hodgkin lymphoma cell lines” value [3] was “active” and the “pAKT inhibition in blood cells” value (pAKT [4]; [11]) was greater than 48%. For the same compound, the EC50 (pAKT [4]; B-cell) was 0.0504 µg/mL (≈ 0.127 µM), the EC50 (pAKT [4]; Monocyte) was 0.085 µg/mL (≈ 0.214 µM) and the “activity against solid tumor lines” value [5] was “active”. For the same compound, the “fraction excreted unchanged in urine” value [6] was less than 0.2%, the renal clearance [6] was “negligible” and the “pAKT staining in tumor biopsies” value (pAKT [7]) was “Significant inhibition”. The “p4EBP1 in tumor biopsy” value (p4EBP1 [8]) was “inhibition”, the “TUNEL‐positive cells in tumor biopsies” value (TUNEL‐positive cells) was “increase” and the “single‐agent activity in xenograft model” value [9] was “single‐agent activity”. For the same compound, the “pS6RP staining in tumor biopsies” value (pS6RP) was “Significant inhibition”, the complete response ([10]; 20 patients evaluable for efficacy) was “No patient had a complete response” and the “patients with stable disease” value ([10]; across ≥15 mg/d cohorts) was 8 patients. For the same compound, the “patients with progressive disease” value ([10]; best response) was 12 patients, the “duration of partial response / disease control” value ([10]; breast cancer patient with PR, 30‐mg/d cohort) was 220 days and the disease control duration ([10]; breast cancer patient with SD) was 168 days. For the same compound, the partial response rate ([10]; breast cancer patient, 30‐mg/d cohort) was 3.6%, the “patients with reduction in target lesions” value ([10]; in addition to the PR) was 5 patients and the “patients with SD >100 days” value ([10]; in vivo) was 5 patients. For the same compound, the “patients with disease control durations of >100 days” value ([10]; in vivo) was “Six”, the “best overall response rate per investigator” value ([10]; safety population) was 3.6% and the disease control rate ([10]; safety population) was 32% and 32.1%. For the same compound, the stable disease rate ([10]; safety population) was 29%.
